This is an account of results in ChEMBL document CHEMBL1148398, “Design, synthesis, and biological evaluation of thio-containing compounds with serum HDL-cholesterol-elevating properties” (2004).

Assay [1] concerns Rattus norvegicus. Description: Effect of compound on aspartate aminotransferase (AST) levels in 5th group of normal chow-fed male rats after a dose of 20 mg/kg/day. The assay is classed as functional, organism-based. The method, boiled down: (§1)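 Male Sprague–Dawley CD rats (60–80 g) on standard chow under a reversed 12 h light/dark cycle. Compound was suspended in 1.3% Tween 80/0.25% CMC and given as a single daily oral gavage dose for 4 days. Rats were fasted overnight and killed 24 h after the last dose. Serum ALT, AST, ALKP and LDH were read on a clinical analyzer. Weight gain was start versus end weight. Mean ± SEM, n = 6.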

Assay [2] has as its system Cricetinae gen. sp. Description: Effect of compound on liver weight in 2nd group of cholesterol-fed male hamsters at 10 mg/kg/day after 14 days of treatment. The assay is classed as functional. The method, boiled down:
(§2)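 Male Syrian Golden hamsters, 90–100 g, fed chow plus 0.25% cholesterol for 2 weeks before and throughout dosing. Compound suspended in 2% Tween 80 in saline, given by oral gavage for 14 days; vehicle controls. Fasted 4 h, last dose 2 h before sacrifice, then weighed and blood and liver collected. Liver enzymes read on a clinical analyzer. Six per group, mean ± SEM.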

The subject of assay [3] is Cricetinae gen. sp. Description: Effect of compound on low-density lipoprotein cholesterol levels in 3rd group of cholesterol-fed male hamsters at 30 mg/kg/day after 14 days of treatment. Conditions: Mesocricetus auratus.
A short description of assay [4]: Effect on serum lipids in 5th group of normal chow-fed male rats after a dose of 20 mg/kg/day was evaluated as ratio of total plasma cholesterol levels to high-density lipoprotein cholesterol levels. In kind it is functional. An outline of the steps: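 Male Sprague–Dawley CD rats, 60–80 g, chow-fed, dosed by oral gavage daily for 4 days in 1.3% Tween 80/0.25% CMC. Fasted overnight, bled 24 h after the last dose. Serum total cholesterol by enzymatic reagent; HDL-C from cholesterol in FPLC fractions; TPC/HDL-C ratio calculated. Six per group, mean ± SEM.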

The test system of assay [5] is Cricetinae gen. sp. Description: Effect of compound on liver weight in 1st group of cholesterol-fed male hamsters at 3 mg/kg/day after 14 days of treatment. In kind it is functional. An outline of the steps:
as §2

Assay [6] relates to Rattus norvegicus. Description: Effect of compound on high-density lipoprotein cholesterol levels in 7th group of normal chow-fed male rats after a dose of 100 mg/kg/day. The assay is classed as functional, organism-based.
Assay [7] relates to Rattus norvegicus. Description: Percent change in triglycerides following oral administration of compound in normal chow-fed rats at 100 mg/kg/day for 4 days. The assay is classed as functional. An outline of the steps:
(§3)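 Chow-fed male Sprague–Dawley CD rats, 60–80 g, gavaged 100 mg/kg/day for 4 days in 1.3% Tween 80/0.25% CMC. Fasted overnight, bled 24 h after the last dose. Total cholesterol and glycerol-blanked triglycerides read enzymatically; lipoproteins by FPLC with cholesterol per fraction. % change versus control; six per group, p < 0.05.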

The test system of assay [8] is Rattus norvegicus. Description: Effect of compound on low-density lipoprotein cholesterol levels in 3rd group of normal chow-fed male rats after a dose of 5 mg/kg/day. In kind it is functional, organism-based. The method, boiled down: (§4)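 Male Sprague–Dawley CD rats, 60–80 g, on standard chow with reverse 12 h light/dark cycle. One oral gavage dose daily for 4 days, suspended in 1.3% Tween 80 and 0.25% CMC. Fasted overnight; sacrificed 24 h after the last dose. Serum TC on clinical analyzer, lipoproteins by FPLC with cholesterol per fraction, T4 on analyzer. Mean ± SEM, six rats per group.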

For assay [9], the system named is Rattus norvegicus. Description: Effect of compound on aspartate aminotransferase (AST) levels in 4th group of normal chow-fed male rats after a dose of 10 mg/kg/day. In kind it is functional, organism-based. The method, boiled down: as §1
In assay [10] the test system is Rattus norvegicus. Description: Effect of compound on total plasma cholesterol levels in 6th group of normal chow-fed male rats after a dose of 50 mg/kg/day. The assay is classed as functional, organism-based. The method, boiled down:
(§5)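 Male Sprague–Dawley CD rats (60–80 g) on Purina 5001 chow with a reverse 12 h light/dark cycle. Dosed once daily by oral gavage for 4 days, suspended in 1.3% Tween 80 / 0.25% CMC. Fasted overnight and bled 24 h after the last dose. Serum TC and glycerol-blanked TG measured enzymatically; VLDL-C by FPLC fractionation with cholesterol assay. n=6, mean ± SEM.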

In assay [11] the test system is Rattus norvegicus. Description: Effect of compound on very low-density lipoprotein cholesterol levels in 7th group of normal chow-fed male rats after a dose of 100 mg/kg/day. The assay is classed as functional, organism-based. The method, boiled down:
as §5

In assay [12] the test system is Rattus norvegicus. Description: Effect of compound on aspartate aminotransferase (AST) levels in 7th group of normal chow-fed male rats after a dose of 100 mg/kg/day. In kind it is functional, organism-based. The method, boiled down: as §1
The subject of assay [13] is Cricetinae gen. sp. Description: Effect of compound on very low-density lipoprotein cholesterol levels in 1st group of cholesterol-fed male hamsters at 3 mg/kg/day after 14 days of treatment. The following applies: Mesocricetus auratus.
The test system of assay [14] is Rattus norvegicus. Description: Effect of compound on very low-density lipoprotein cholesterol levels in 6th group of normal chow-fed male rats after a dose of 50 mg/kg/day. In kind it is functional, organism-based. An outline of the steps:
as §5

The subject of assay [15] is Rattus norvegicus. Description: Percent change in total plasma cholesterol following oral administration of compound in normal chow-fed rats at 100 mg/kg/day for 4 days. The assay is classed as functional. An outline of the steps: as §3
Assay [16] has as its system Rattus norvegicus. Description: Effect of compound on lactic dehydrogenase (LDH) levels in 3rd group of normal chow-fed male rats after a dose of 5 mg/kg/day. In kind it is functional, organism-based. The method, boiled down: as §1
For assay [17], the system named is Rattus norvegicus. Description: Effect of compound on low-density lipoprotein cholesterol levels in 1st group of normal chow-fed male rats after a dose of 1 mg/kg/day. In kind it is functional, organism-based. The method, boiled down: as §4
Assay [18] relates to Rattus norvegicus. Description: Effect of compound on triglyceride levels in 7th group of normal chow-fed male rats after a dose of 100 mg/kg/day. The assay is classed as functional, organism-based. The method, boiled down: as §5
Assay [19] concerns Rattus norvegicus. Description: Effect of compound on relative liver weight in 5th group of normal chow-fed male rats after a dose of 20 mg/kg/day. The assay is classed as functional. The method, boiled down: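 Chow-fed male Sprague–Dawley CD rats, 60–80 g, dosed by oral gavage once daily for 4 days in 1.3% Tween 80/0.25% CMC. Fasted overnight and sacrificed 24 h after the last dose. Liver weight expressed as % of body weight at termination. Six per group, mean ± SEM.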

Assay [20] concerns Rattus norvegicus. Description: Effect of compound on thyroxine levels in 3rd group of normal chow-fed male rats after a dose of 5 mg/kg/day. The assay is classed as functional, organism-based. The method, boiled down:
as §4

Regarding `CCN1CC(=O)N(c2cc(Cl)ccc2C)C1=S`, the Level came out at 318 U l-1 with Rattus norvegicus [1], 182 U l-1 with Rattus norvegicus [9], 214 U l-1 in the assay with Rattus norvegicus [12] and 743 U l-1 with Rattus norvegicus [16]. In addition, the Liver weight amounted to 9.08 g with Cricetinae gen. sp. [2] and 9.58 g in the assay with Cricetinae gen. sp. [5]. Moreover, the Serum level in the assay with Cricetinae gen. sp. [3] worked out at 125 mg/dL; in the assay with Rattus norvegicus [6], 76 mg/dL; in the assay on Rattus norvegicus [8], 6 mg/dL; in the assay on Rattus norvegicus [10] it was 101 mg/dL; with Rattus norvegicus [11], 5.7 mg/dL; with Cricetinae gen. sp. [13], 115 mg/dL. For the same compound, the Serum level with Rattus norvegicus [14] is 6.5 mg/dL; in the assay on Rattus norvegicus [17] it was 5.7 mg/dL; in the assay with Rattus norvegicus [18], 12 mg/dL; in the assay with Rattus norvegicus [20], 4.23 µg/dL. In addition, in assay [4], the Ratio stood at 1.44. Further, the figures for the Change in the assay on Rattus norvegicus [7] and with Rattus norvegicus [15] were -23.1% and 72.8%, respectively. Further, in the assay with Rattus norvegicus [19], the Relative liver weight is given as 4.3%.
